Values joined by “and” are separate entries in the source; they are usually repeats but may differ in a detail not shown here. Equal values may be shown once.

Data set [1] in a line: In Vitro Toxicity measured as the conc. required for 50% reduction in SRBabsorbance by F98 glioma cells. The format is functional, Rattus norvegicus. The method in brief: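 F98 rat glioma cells, 10,000/well in DMEM with 10% FBS, grown overnight at 37 °C, 5% CO2. Then exposed 24 h to varying compound concentrations. Fixed with cold TCA (1 h, 4 °C), stained 20 min with 0.4% SRB in 1% acetic acid, dye solubilized in 10 mM Tris base, A492 read. Six replicates per concentration, expressed as % untreated control; IC50 = 50% reduction.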

Data set [2] concerns Nucleic Acid. The experiment in a line: Concentration required to decrease the fluorescence of the ethidium bromide-calf thymus DNA complex by 50%. The class given is nucleic-acid assay, Bos taurus. In a few lines:
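Calf thymus DNA (10 μg) in 2 mM HEPES, 10 μM EDTA, 9.4 mM NaCl, pH 7.0, with 1.6 μM ethidium bromide. Polyamine added stepwise in aliquots. Fluorescence read at excitation 546 nm and emission 598 nm. IC50 is the concentration that lowers complex fluorescence by 50%.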

Data set [3] concerns Mus musculus. Kind of data set: In vivo biodistribution in mice liver bearing intracerebral GL261 gliomas at the dose of 10 microg of boron/g/day. The class given is ADME, organism-based. The method in brief: (§1)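 C57Bl/6 mice implanted stereotactically in brain (2.5–3.0 mm deep) with 10^5 GL261 cells in serum-free DMEM with 1.5% agarose. Polyamine-deficient diet and 2% DFMO water for 3 days, then Alzet pump infusion at 10 μg boron/g per day for 3 days with diet and DFMO continued. Five mice; tissue boron by DCP-AES, mean ± SD.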

Data set [4] can be described thus: In vitro cellular uptake by F98 glioma cells after 48 hr incubation in the presence of 5.1 micro g of B/mL media concentration. The format is functional, Rattus norvegicus. The method in brief:
(§2)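 5×10^6 F98 cells per flask in DMEM with 10% FBS for 24 h. Medium then replaced with compound at the molar concentration matching the stated boron level, and cells held at 37 °C, 5% CO2. Cells washed three times with PBS, detached with trypsin-EDTA and digested in H2SO4/H2O2. Boron in media and cells by DCP-AES; 10^9 cells ≈ 1 g.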

The subject of data set [5] is Mus musculus. Kind of data set: In vivo biodistribution in mice kidney bearing intracerebral GL261 gliomas at the dose of 10 microg of boron/g/day. The format is ADME, organism-based. In a few lines:
as §1

The species entered for data set [6] is Rattus norvegicus. Kind of data set: In vitro cellular uptake by F98 glioma cells after 48 hr incubation in the presence of 0.5 micro g of B/mL media concentration. The format is functional. In a few lines: as §2
Data set [7] is filed under the species Rattus norvegicus. Kind of data set: In vitro cellular uptake by F98 glioma cells after 48 hr incubation in the presence of 5.4 micro g of B/mL media concentration. The format is functional. In a few lines: as §2
For data set [8], the species on record is Rattus norvegicus. The experiment in a line: In vitro cellular uptake by F98 glioma cells after 24 h incubation in the presence of 5.4 ug of B/mL media concentration. The format is functional. In a few lines:
as §2

The species named for data set [9] is Rattus norvegicus. The experiment in a line: In vitro cellular uptake by F98 glioma cells after 48 hr incubation in the presence of 5.3 micro g of B/mL media concentration. The format is functional. In a few lines: as §2
For data set [10], the species on record is Rattus norvegicus. The experiment in a line: In vitro cellular uptake by F98 glioma cells after 24 h incubation in the presence of 5.3 ug of B/mL media concentration. The format is functional. The method in brief: as §2
Data set [11] relates to Mus musculus. The experiment in a line: In vivo biodistribution in mice muscle bearing subcutaneous B16 melanomas at the dose of 10 ug/g. The class given is ADME, organism-based, Muscle tissue.
The subject of data set [12] is Mus musculus. Kind of data set: In vivo biodistribution in mice liver bearing subcutaneous B16 melanomas at the dose of 10 ug/g. The class given is ADME, organism-based.
The subject of data set [13] is Mus musculus. The experiment in a line: In vivo biodistribution in mice blood bearing subcutaneous B16 melanomas at the dose of 10 ug/g. The format is ADME, organism-based.
For data set [14], the system named is Mus musculus. Kind of data set: In vivo biodistribution in mice kidney bearing subcutaneous B16 melanomas at the dose of 10 ug/g. The format is ADME, organism-based.
Data set [15] can be described thus: In vitro concentration required for 50% reduction in the uptake of [3H]-TdR by F98 glioma cells. The format is functional, Rattus norvegicus.
The species named for data set [16] is Rattus norvegicus. Kind of data set: In vitro cellular uptake by F98 glioma cells after 24 h incubation in the presence of 0.5 ug of B/mL media concentration. The class given is functional.

In the case of `Cl.Cl.Cl.NCCCCN(CCCN)Cc1ccc(B(O)O)cc1`, the IC50 (usually the concentration that inhibits the measured activity by half) in data set [1] is above 5000 µM; in [2], 115 µM. For the same compound, the Biodistribution in data set [3] is recorded as 22.9 ug of B g-1; in [5], 44 ug of B g-1. For the same compound, the Ccellular in data set [4] is listed as 114 ug of B (g of cells)-1.

As for “3-(2-{4-[(4-Amino-butyl)-(3-amino-propyl)-amino]-butyl}-cyclopropyl)-propane-1,2-diol; trihydrochloride”, the Ccellular (ug of B (g of cells)-1) in data set [6] was determined as 9; in [7] it was 104; in data set [8], 51.

With “3-[2-(4-{(3-Amino-propyl)-[4-(3-amino-propylamino)-butyl]-amino}-butyl)-cyclopropyl]-propane-1,2-diol hydrochloride”, the Ccellular (ug of B (g of cells)-1) in data set [6] came to 20; in data set [9], 83; in data set [10], 60.

Consider `NCCCCNCCCN` [SPERMIDINE], for which the results for the IC50 in data set [1] and in [2] were above 100 µM and 105 µM, respectively.

In the case of `NCCCNCCCCNCCCN` [SPERMINE], the 50% inhibitory concentration (IC50) in data set [1] is above 100 µM; in [2] it was 3 µM.

On to “N1-(3-Amino-propyl)-N1-(4-cyclopropyl-butyl)-butane-1,4-diamine(B10H10) [listing 1 of 2 here]”, for which the Biodistribution is 9.8 ug of B g-1 in data set [11]; 74.8 ug of B g-1 in data set [12]; 9.3 ug of B g-1 and 12.5 ug of B g-1 in data set [13]; 201.3 ug of B g-1 in data set [14]. The half-inhibitory concentration (IC50) in data set [2] was 147 µM; in data set [15] it was 22 µM.

Regarding “N1-(3-Amino-propyl)-N1-(4-cyclopropyl-butyl)-butane-1,4-diamine(B10H10) [listing 2 of 2 here]”, the Ccellular (ug of B (g of cells)-1) in data set [6] turned out to be 43; in data set [16] it was 65.

On to “N*1*-{4-[2-(2-Amino-ethyl)-cyclopropyl]-butyl}-N*1*-(3-amino-propyl)-butane-1,4-diamine; trihydrochloride”, for which the Ccellular (ug of B (g of cells)-1) in data set [6] was determined as 19; in data set [7], 116; in data set [8], 51.

Regarding “N,N'-Bis-(3-amino-propyl)-N-(4-cyclopropyl-butyl)-butane-1,4-diamine hydrochloride”, the Ccellular (ug of B (g of cells)-1) in data set [6] worked out at 64.

With “N-{4-[2-(2-Amino-ethyl)-cyclopropyl]-butyl}-N,N'-bis-(3-amino-propyl)-butane-1,4-diamine hydrochloride”, the figures for the Ccellular (ug of B (g of cells)-1) in [6], in data set [9] and in [10] were 15, 229 and 82, respectively.

Source of the values: ChEMBL document CHEMBL1132627, “Synthesis and biological evaluation of boron-containing polyamines as potential agents for neutron capture therapy of brain tumors” (J Med Chem, 1999).
